Results as given in ChEMBL document CHEMBL5653631, “A Potent and Selective ULK1 Inhibitor Suppresses Autophagy and Sensitizes Cancer Cells to Nutrient Stress” (iScience, 2018).
One block for each compound: values may come before it.

Tests used:
[1] = target: T1, Ephrin type-B receptor 4 (Homo sapiens) (UniProt P54760); assay: Inhibition of human recombinant EphB4 at 500 nM related to control ULK1
T1 sequence (whole entry): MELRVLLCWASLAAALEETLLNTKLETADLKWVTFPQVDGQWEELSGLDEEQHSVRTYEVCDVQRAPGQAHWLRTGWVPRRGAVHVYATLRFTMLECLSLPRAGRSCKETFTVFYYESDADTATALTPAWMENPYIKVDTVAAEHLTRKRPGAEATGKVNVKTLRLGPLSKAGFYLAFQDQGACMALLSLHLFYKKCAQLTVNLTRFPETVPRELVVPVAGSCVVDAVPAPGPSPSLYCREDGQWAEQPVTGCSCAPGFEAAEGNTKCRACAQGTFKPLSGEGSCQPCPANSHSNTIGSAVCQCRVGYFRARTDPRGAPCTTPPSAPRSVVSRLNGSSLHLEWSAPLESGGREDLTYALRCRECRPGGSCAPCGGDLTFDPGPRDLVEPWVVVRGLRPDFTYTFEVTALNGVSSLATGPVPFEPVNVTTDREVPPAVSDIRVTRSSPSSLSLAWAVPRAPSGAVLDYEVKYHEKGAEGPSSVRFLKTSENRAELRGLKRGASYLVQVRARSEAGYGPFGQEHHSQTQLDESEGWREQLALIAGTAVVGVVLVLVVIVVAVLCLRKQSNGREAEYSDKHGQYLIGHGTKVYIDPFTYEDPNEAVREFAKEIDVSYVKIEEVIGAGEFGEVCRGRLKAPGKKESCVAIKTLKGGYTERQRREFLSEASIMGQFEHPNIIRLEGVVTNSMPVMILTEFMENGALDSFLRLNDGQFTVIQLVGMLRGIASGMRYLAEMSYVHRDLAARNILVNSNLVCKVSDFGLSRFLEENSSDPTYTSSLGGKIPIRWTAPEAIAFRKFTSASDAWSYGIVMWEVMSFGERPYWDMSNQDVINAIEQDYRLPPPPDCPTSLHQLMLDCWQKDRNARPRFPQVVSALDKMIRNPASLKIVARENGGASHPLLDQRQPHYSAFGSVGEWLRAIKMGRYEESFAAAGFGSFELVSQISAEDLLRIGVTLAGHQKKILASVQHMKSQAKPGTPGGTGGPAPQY

[2] = target: T2, Tyrosine-protein kinase ZAP-70 (Homo sapiens) (UniProt P43403); assay: Inhibition of human recombinant ZAP70 at 500 nM related to control ULK1
T2 sequence (whole entry): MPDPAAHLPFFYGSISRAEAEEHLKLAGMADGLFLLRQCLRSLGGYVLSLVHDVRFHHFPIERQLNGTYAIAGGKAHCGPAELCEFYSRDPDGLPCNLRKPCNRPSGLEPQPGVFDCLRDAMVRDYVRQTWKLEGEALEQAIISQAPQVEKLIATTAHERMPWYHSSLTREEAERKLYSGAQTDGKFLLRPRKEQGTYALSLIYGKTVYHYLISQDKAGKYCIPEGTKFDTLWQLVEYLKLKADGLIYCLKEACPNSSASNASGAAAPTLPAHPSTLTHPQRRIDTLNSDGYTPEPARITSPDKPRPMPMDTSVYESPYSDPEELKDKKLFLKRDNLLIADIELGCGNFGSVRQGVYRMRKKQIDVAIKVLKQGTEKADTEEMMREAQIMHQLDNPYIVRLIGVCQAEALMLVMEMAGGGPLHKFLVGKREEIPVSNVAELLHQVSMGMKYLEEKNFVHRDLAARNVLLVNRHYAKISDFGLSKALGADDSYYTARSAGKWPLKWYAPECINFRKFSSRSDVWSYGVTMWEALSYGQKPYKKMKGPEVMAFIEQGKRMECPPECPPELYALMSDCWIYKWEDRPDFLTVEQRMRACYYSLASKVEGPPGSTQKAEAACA

[3] = target: Angiopoietin-1 receptor (Homo sapiens) (UniProt Q02763); assay: Inhibition of human recombinant Tie2 at 500 nM related to control ULK1
Chain of Angiopoietin-1 receptor (Homo sapiens) (Q02763 whole entry): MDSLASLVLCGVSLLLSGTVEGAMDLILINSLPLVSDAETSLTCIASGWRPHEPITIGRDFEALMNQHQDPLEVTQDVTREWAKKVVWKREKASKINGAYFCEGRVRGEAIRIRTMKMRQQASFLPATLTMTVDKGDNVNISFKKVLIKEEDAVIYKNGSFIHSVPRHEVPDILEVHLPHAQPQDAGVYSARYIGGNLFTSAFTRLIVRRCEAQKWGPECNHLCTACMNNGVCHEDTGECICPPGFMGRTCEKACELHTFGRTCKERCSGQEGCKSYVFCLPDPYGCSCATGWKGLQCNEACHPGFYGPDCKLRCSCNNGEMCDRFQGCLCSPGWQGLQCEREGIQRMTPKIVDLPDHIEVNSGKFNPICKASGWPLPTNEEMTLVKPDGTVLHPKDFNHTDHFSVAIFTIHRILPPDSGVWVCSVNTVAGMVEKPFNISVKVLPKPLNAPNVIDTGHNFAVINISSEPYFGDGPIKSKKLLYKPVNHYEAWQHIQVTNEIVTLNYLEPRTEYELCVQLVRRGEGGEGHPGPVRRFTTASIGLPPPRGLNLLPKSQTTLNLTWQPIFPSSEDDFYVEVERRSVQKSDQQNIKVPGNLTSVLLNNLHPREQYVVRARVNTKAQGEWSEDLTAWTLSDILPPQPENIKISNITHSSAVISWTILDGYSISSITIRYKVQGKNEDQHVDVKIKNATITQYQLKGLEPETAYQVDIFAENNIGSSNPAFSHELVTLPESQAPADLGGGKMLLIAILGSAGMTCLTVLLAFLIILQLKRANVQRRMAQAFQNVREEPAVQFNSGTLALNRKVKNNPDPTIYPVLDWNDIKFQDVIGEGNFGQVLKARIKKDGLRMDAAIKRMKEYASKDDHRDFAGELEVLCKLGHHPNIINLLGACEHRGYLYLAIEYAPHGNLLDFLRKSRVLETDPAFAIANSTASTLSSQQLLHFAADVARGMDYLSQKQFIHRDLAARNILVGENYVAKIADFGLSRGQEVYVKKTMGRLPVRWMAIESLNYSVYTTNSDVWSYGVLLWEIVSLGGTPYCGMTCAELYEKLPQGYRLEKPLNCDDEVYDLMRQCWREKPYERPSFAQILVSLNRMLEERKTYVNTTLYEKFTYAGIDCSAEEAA

[4] = target: T3, Serine/threonine-protein kinase BRSK1 (Homo sapiens) (UniProt Q8TDC3); assay: Inhibition of human recombinant BRSK1 at 500 nM related to control ULK1
T3 sequence (whole entry): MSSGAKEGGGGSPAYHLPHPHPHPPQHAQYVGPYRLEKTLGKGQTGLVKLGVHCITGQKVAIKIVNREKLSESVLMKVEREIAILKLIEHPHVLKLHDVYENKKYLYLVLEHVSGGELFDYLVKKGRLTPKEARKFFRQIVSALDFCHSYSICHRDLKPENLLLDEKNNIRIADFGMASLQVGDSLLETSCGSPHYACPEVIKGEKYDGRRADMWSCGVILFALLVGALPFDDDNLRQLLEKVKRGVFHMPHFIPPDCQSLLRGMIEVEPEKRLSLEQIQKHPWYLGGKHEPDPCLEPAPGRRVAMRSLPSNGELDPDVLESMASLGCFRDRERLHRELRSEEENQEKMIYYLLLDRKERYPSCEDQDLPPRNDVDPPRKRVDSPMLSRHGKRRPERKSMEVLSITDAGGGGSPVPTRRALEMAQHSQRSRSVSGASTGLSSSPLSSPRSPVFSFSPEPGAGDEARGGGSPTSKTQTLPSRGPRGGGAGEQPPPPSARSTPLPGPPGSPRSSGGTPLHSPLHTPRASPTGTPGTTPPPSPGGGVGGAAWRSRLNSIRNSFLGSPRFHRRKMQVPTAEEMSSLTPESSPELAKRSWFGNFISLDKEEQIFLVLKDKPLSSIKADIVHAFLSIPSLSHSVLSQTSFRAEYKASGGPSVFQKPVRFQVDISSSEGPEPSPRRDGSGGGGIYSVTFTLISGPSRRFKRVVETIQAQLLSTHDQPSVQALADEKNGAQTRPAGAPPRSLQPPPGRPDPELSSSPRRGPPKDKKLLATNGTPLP
Method in brief: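 Recombinant human kinase panel (327 kinases) run as radiometric activity assays, each kinase in duplicate at one compound concentration. Activity remaining expressed relative to vehicle control; percent inhibition taken as 100% minus % activity remaining.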

[5] = target: Proto-oncogene tyrosine-protein kinase receptor Ret (Homo sapiens) (UniProt P07949); assay: Inhibition of human recombinant RET at 500 nM related to control ULK1
Chain of Proto-oncogene tyrosine-protein kinase receptor Ret (Homo sapiens) (P07949 whole entry): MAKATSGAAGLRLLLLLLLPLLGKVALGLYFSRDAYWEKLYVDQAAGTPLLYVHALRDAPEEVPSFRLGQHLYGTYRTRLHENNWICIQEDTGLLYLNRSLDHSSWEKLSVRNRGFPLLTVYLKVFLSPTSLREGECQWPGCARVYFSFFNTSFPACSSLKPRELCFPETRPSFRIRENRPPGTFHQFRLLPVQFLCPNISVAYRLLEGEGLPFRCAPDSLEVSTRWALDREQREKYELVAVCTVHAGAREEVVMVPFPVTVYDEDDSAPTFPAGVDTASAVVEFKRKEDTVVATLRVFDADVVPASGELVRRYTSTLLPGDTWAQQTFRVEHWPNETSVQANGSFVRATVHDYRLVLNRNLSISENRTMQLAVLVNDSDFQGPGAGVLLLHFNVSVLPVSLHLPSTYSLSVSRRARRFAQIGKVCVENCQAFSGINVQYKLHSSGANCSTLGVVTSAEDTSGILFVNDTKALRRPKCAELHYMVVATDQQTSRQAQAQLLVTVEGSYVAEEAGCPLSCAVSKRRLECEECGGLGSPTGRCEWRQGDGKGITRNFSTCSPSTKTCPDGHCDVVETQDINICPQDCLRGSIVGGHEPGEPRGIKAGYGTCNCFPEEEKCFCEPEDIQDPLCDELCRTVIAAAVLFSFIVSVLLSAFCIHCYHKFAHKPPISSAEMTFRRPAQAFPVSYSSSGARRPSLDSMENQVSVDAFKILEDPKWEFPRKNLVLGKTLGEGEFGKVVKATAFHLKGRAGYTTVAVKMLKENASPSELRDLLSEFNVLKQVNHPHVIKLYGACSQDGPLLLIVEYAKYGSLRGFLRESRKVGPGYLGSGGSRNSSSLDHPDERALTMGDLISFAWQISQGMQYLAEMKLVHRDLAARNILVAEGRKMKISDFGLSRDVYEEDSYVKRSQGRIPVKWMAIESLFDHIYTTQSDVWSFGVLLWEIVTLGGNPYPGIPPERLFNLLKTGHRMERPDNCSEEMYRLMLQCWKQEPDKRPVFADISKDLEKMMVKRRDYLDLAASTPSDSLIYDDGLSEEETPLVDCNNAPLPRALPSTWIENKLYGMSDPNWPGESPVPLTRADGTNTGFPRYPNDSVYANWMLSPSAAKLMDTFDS

[6] = target: 5'-AMP-activated protein kinase catalytic subunit alpha-2 (Homo sapiens) (UniProt P54646); assay: Inhibition of human recombinant AMPKa2 at 15 nM in presence of ATP by radiometric assay relative to control
Chain of 5'-AMP-activated protein kinase catalytic subunit alpha-2 (Homo sapiens) (P54646 whole entry, looked up): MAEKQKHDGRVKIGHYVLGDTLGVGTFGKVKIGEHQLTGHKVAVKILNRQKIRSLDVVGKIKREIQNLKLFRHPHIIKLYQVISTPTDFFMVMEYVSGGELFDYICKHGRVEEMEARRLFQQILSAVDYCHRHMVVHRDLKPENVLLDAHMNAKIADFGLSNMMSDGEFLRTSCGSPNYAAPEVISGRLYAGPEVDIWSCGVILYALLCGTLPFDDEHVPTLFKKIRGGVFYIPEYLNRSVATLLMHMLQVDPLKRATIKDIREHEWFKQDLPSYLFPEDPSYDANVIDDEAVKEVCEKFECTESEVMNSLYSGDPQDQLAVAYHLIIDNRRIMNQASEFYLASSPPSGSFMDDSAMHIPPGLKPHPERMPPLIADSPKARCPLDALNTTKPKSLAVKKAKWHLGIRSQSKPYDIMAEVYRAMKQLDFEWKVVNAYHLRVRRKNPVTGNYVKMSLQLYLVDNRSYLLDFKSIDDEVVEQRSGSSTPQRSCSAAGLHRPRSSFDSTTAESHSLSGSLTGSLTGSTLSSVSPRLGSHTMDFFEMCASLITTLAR
Method in brief: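 Panel of 327 recombinant human kinases, each assayed in vitro by radiometric activity assay in duplicate at a single inhibitor concentration per compound, chosen with reference to its ULK1 inhibition. Activity remaining was expressed as percent of vehicle control, and percent inhibition was calculated as 100 minus percent activity remaining.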

[7] = target: Focal adhesion kinase 1 (Homo sapiens) (UniProt Q05397); assay: Inhibition of human recombinant FAK at 15 nM related to control ULK1
Chain of Focal adhesion kinase 1 (Homo sapiens) (Q05397 2-1052 limits assumed): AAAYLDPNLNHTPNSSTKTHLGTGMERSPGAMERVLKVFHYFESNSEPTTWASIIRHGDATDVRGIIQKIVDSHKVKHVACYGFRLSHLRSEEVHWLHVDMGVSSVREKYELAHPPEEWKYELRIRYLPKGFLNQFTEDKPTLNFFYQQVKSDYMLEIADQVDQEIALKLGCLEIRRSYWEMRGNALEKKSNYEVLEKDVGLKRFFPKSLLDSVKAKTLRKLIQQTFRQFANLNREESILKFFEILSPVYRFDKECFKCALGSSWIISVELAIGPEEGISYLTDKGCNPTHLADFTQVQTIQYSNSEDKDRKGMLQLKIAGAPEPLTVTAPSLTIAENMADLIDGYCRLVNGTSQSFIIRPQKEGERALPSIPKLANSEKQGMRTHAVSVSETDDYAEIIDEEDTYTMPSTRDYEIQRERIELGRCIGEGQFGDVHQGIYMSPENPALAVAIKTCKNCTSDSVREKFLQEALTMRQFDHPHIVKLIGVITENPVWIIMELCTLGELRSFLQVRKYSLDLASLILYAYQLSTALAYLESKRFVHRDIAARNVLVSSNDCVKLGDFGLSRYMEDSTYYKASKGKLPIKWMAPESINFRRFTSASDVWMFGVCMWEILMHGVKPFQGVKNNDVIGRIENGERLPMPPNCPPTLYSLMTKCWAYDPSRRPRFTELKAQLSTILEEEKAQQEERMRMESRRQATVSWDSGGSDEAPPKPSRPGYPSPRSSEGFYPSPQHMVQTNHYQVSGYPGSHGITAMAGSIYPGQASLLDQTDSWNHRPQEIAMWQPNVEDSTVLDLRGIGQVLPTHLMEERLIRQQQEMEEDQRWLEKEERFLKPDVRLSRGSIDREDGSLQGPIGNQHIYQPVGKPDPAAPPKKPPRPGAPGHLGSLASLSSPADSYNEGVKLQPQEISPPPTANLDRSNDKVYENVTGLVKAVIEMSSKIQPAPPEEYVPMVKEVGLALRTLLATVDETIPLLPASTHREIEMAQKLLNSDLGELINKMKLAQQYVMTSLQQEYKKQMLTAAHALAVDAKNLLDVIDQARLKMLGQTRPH

[8] = target: Dual specificity protein kinase CLK2 (Homo sapiens) (UniProt P49760); assay: Inhibition of human recombinant CLK2 at 40 nM in presence of ATP by radiometric assay relative to control
Chain of Dual specificity protein kinase CLK2 (Homo sapiens) (P49760 whole entry, looked up): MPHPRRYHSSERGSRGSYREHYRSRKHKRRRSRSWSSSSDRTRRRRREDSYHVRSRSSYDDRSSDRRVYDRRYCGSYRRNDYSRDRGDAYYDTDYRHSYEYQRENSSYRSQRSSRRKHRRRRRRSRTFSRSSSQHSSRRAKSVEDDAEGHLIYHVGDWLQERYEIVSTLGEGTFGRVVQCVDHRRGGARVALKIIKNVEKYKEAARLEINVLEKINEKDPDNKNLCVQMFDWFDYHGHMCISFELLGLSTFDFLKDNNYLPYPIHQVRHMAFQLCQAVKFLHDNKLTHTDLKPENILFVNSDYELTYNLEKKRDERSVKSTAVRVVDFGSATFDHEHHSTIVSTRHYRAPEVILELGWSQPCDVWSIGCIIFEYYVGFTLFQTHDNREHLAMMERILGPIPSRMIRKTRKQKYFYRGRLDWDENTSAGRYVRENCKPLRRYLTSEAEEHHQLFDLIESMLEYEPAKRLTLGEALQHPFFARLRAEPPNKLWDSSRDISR

- fold change (FC) [1]: 0
- fold change (FC) [2]: 0.01
- fold change (FC) [3]: 0.31
- fold change (FC) [4]: 0.03
- fold change (FC) [5]: 0.04
SMILES: CNC(=O)c1ccccc1Oc1nc(Nc2cc(OC)c(OC)c(OC)c2)ncc1Br

- inhibition [6]: 83%
- fold change (FC) [7]: 0
SMILES: CC(C)[C@H](NC(=O)c1cc(-c2cnn3cc(-c4ccc(OCCN5CCCCC5)cc4)cnc23)cs1)C(F)(F)F

- inhibition [8]: 19%
SMILES: O=C(N[C@@H](C1CC1)C(F)(F)F)c1cc(-c2cnn3cc(-c4ccc(F)cc4)cnc23)cs1
